Source: ChEMBL document CHEMBL2062515, “Synthesis and evaluation of novel radioligands for positron emission tomography imaging of metabotropic glutamate receptor subtype 1 (mGluR1) in rodent brain” (J Med Chem, 2012)

Key:
Blood = experiment: Biodistribution in mouse blood at 4.8 MBq/140 uL, iv after 1 min by gamma counting; format: ADME, organism-based; conditions: in vivo
Method in brief: (§1)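 Mice received the radioligand in saline by tail vein (4.8 MBq/140 μL, 40 pmol). Four mice per time point were killed by cervical dislocation at 1, 5, 15, 30 and 60 min. Tissues were removed quickly and counted in an autogamma counter. Data are decay-corrected % injected dose per gram of wet tissue, mean ± SE, n = 4.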

Heart [1] = experiment: Biodistribution in mouse heart at 4.8 MBq/140 uL, iv after 1 min by gamma counting; format: ADME, organism-based; conditions: in vivo; method in brief: as §1
Lung [2] = experiment: Biodistribution in mouse lung at 4.8 MBq/140 uL, iv after 1 min by gamma counting; format: ADME, organism-based; conditions: in vivo; method in brief: as §1
Liver [3] = experiment: Biodistribution in mouse liver at 4.8 MBq/140 uL, iv after 1 min by gamma counting; format: ADME, organism-based; conditions: in vivo; method in brief: as §1
Spleen [4] = experiment: Biodistribution in mouse spleen at 4.8 MBq/140 uL, iv after 1 min by gamma counting; format: ADME, organism-based; conditions: in vivo
Method in brief: (§2)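 [¹¹C]radioligand in saline (4.8 MBq/140 μL, 40 pmol) injected via tail vein; four mice per time point killed by cervical dislocation at 1, 5, 15, 30, 60 min. Tissues (small intestine including contents) removed, counted in autogamma counter, decay-corrected, expressed as % injected dose per gram wet tissue; mean SE, n = 4.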

Mus musculus [5] = experiment: Biodistribution in mouse small intestine at 4.8 MBq/140 uL, iv after 1 min by gamma counting; format: ADME, organism-based; conditions: in vivo; method in brief: as §2
Heart [6] = experiment: Biodistribution in mouse heart at 4.8 MBq/140 uL, iv after 5 mins by gamma counting; format: ADME, organism-based; conditions: in vivo; method in brief: as §1
Mus musculus [7] = experiment: Biodistribution in mouse testis at 4.8 MBq/140 uL, iv after 5 mins by gamma counting; format: ADME, organism-based; conditions: in vivo; method in brief: as §2
Brain [8] = experiment: Biodistribution in mouse brain at 4.8 MBq/140 uL, iv after 5 mins by gamma counting; format: ADME, organism-based; conditions: in vivo; method in brief: as §1
Liver [9] = experiment: Biodistribution in mouse liver at 4.8 MBq/140 uL, iv after 15 mins by gamma counting; format: ADME, organism-based; conditions: in vivo, 0.25 h; method in brief: as §1
Spleen [10] = experiment: Biodistribution in mouse spleen at 4.8 MBq/140 uL, iv after 15 mins by gamma counting; format: ADME, organism-based; conditions: in vivo, 0.25 h; method in brief: as §2
Mus musculus [11] = experiment: Biodistribution in mouse testis at 4.8 MBq/140 uL, iv after 15 mins by gamma counting; format: ADME, organism-based; conditions: in vivo, 0.25 h; method in brief: as §2
Lung [12] = experiment: Biodistribution in mouse lung at 4.8 MBq/140 uL, iv after 30 mins by gamma counting; format: ADME, organism-based; conditions: in vivo, 0.5 h; method in brief: as §1
Liver [13] = experiment: Biodistribution in mouse liver at 4.8 MBq/140 uL, iv after 30 mins by gamma counting; format: ADME, organism-based; conditions: in vivo, 0.5 h; method in brief: as §1
Mus musculus [14] = experiment: Biodistribution in mouse small intestine at 4.8 MBq/140 uL, iv after 30 mins by gamma counting; format: ADME, organism-based; conditions: in vivo, 0.5 h; method in brief: as §2
Mus musculus [15] = experiment: Biodistribution in mouse testis at 4.8 MBq/140 uL, iv after 30 mins by gamma counting; format: ADME, organism-based; conditions: in vivo, 0.5 h; method in brief: as §2
Spleen [16] = experiment: Biodistribution in mouse spleen at 4.8 MBq/140 uL, iv after 60 mins by gamma counting; format: ADME, organism-based; conditions: in vivo, 1 h; method in brief: as §2
Thalamus [17] = experiment: Drug uptake in Sprague-Dawley rat thalamus at 16 MBq administered as bolus infusion after 45 mins by PET analysis; format: ADME, organism-based; conditions: in vivo, iv, 0.75 h
Thalamus [18] = experiment: Drug uptake in Sprague-Dawley rat thalamus at 16 MBq administered as bolus infusion after 90 mins by PET analysis; format: ADME, organism-based; conditions: in vivo, iv, 1.5 h
Striatum [19] = experiment: Drug uptake in Sprague-Dawley rat striatum at 16 MBq administered as bolus infusion after 45 mins by PET analysis; format: ADME, organism-based; conditions: in vivo, iv, 0.75 h
Striatum [20] = experiment: Drug uptake in Sprague-Dawley rat striatum at 16 MBq administered as bolus infusion after 90 mins by PET analysis; format: ADME, organism-based; conditions: in vivo, iv, 1.5 h
Thalamus [21] = experiment: Drug uptake in Sprague-Dawley rat thalamus at 17 MBq administered as bolus infusion by PET analysis in presence of JNJ16259685; format: ADME, organism-based; conditions: in vivo, iv
Striatum [22] = experiment: Drug uptake in Sprague-Dawley rat striatum at 17 MBq administered as bolus infusion by PET analysis in presence of JNJ16259685; format: ADME, organism-based; conditions: in vivo, iv
Brain [23] = experiment: Drug uptake in mGluR1 knockout mouse brain at 17 MBq, iv up to 60 mins by PET analysis; format: ADME, organism-based; conditions: in vivo, 1 h
[24] = Ratio of drug uptake in striatum to pons of Sprague-Dawley rat at 16 MBq administered as bolus infusion; conditions: in vivo, iv
[25] = Ratio of drug uptake in cerebellum to pons of Sprague-Dawley rat at 16 MBq administered as bolus infusion; conditions: in vivo, iv

SMILES: CC(C)Nc1cc(-c2csc(N(C)C(=O)c3ccc(O[11CH3])cc3)n2)ncn1
- Drug uptake (Blood): 3.79 % ID/g
- Drug uptake (Heart [1]): 4.63 % ID/g
- Drug uptake (Lung [2]): 5.17 % ID/g
- Drug uptake (Liver [3]): 8.16 % ID/g
- Drug uptake (Spleen [4]): 1.97 % ID/g
- Drug uptake (Mus musculus [5]): 3.65 % ID/g
- Drug uptake (Heart [6]): 2.09 % ID/g
- Drug uptake (Mus musculus [7]): 0.83 % ID/g
- Drug uptake (Brain [8]): 3.21 % ID/g
- Drug uptake (Liver [9]): 5.57 % ID/g
- Drug uptake (Spleen [10]): 1.98 % ID/g
- Drug uptake (Mus musculus [11]): 0.54 % ID/g
- Drug uptake (Lung [12]): 1.92 % ID/g
- Drug uptake (Liver [13]): 4.68 % ID/g
- Drug uptake (Mus musculus [14]): 4.07 % ID/g
- Drug uptake (Mus musculus [15]): 0.38 % ID/g
- Drug uptake (Spleen [16]): 2.36 % ID/g
- Drug uptake (Thalamus [17]): Active
- Drug uptake (Thalamus [18]): 80%
- Drug uptake (Striatum [19]): Active
- Drug uptake (Striatum [20]): 80%
- Drug uptake (Thalamus [21]): Not Active
- Drug uptake (Striatum [22]): Not Active
- Drug uptake (Brain [23]): Not Active
- Ratio [24]: 4.32
- Ratio [25]: 6.98
